The results in this text go back to ChEMBL document CHEMBL4354843, “Structure-Based Design of a Potent and Selective Covalent Inhibitor for SRC Kinase That Targets a P-Loop Cysteine” (J Med Chem, 2020).

Data set [1] addresses Protein-tyrosine kinase 2-beta (Homo sapiens) (UniProt Q14289). Kind of data set: Binding affinity to wild-type human full length PYK2 (M1 to E967 residues) expressed in bacterial expression system assessed as residual binding level at 1 uM by Kinomescan method relative to control. The essentials:
(§1)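 Active-site-directed competition binding panel (KinomeScan) covering 468 kinases. Test agent was screened at 1 μM. The read-out is the remaining kinase signal expressed relative to a DMSO control. Scores above 35%, taken as weak binding, were not reported.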

Data set [2] addresses Inhibitor of nuclear factor kappa-B kinase subunit epsilon (Homo sapiens) (UniProt Q14164). The data set is described as follows: Binding affinity to wild-type human full length IKK-epsilon (M1 to V716 residues) expressed in mammalian expression system assessed as residual binding level at 1 uM by Kinomescan method relative to control. The essentials: (§2)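 Active-site-directed KinomeScan competition binding panel covering 468 kinases, compound tested at 1 μM. Each readout is the kinase signal remaining with compound, expressed as a percentage of the DMSO control. […]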

The target of data set [3] is Casein kinase I isoform gamma-1 (Homo sapiens) (UniProt Q9HCP0). The data set is described as follows: Binding affinity to wild-type human partial length CSNK1G1 (T15 to S353 residues) expressed in bacterial expression system assessed as residual binding level at 1 uM by Kinomescan method relative to control.
Sequence of Casein kinase I isoform gamma-1 (Homo sapiens) (Q9HCP0 whole entry, looked up, the tested form may be a part, canonical isoform): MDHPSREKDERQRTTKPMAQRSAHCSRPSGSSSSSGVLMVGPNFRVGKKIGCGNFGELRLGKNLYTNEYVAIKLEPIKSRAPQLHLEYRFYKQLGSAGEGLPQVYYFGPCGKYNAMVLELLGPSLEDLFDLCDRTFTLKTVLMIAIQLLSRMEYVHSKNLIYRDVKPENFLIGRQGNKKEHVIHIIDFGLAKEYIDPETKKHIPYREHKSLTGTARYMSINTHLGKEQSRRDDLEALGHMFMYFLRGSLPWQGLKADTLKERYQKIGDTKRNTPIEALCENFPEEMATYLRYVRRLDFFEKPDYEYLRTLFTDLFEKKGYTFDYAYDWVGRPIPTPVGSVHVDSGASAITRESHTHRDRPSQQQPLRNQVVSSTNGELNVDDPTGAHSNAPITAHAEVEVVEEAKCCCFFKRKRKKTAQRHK
Data set [4] deals with Cyclin-dependent kinase 19 (Homo sapiens) (UniProt Q9BWU1). The data set is described as follows: Binding affinity to wild-type human partial length CDK11 (M1 to N360 residues) expressed in bacterial expression system assessed as residual binding level at 1 uM by Kinomescan method relative to control. The essentials:
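KinomeScan, an active site-directed competition binding panel of 468 kinases. The test compound was at 1 μM. The readout is remaining kinase binding as a percentage of the DMSO control. Scores above 35% were treated as weak binding and not listed.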

Data set [5] addresses Cyclin-dependent kinase 14 (Homo sapiens) (UniProt O94921). The data set is described as follows: Binding affinity to wild-type human full length PFTK1 (M1 to H451 residues) expressed in bacterial expression system assessed as residual binding level at 1 uM by Kinomescan method relative to control. Summed up:
as §1

The nature of data set [6]: AUC in B6 mouse at 5 mg/kg, ip. The settings on record: in vivo. The data set is classed as ADME, organism-based.
Data set [7] deals with Ephrin type-A receptor 4 (Homo sapiens) (UniProt P54764). The data set is described as follows: Binding affinity to wild-type human partial length EPHA4 (T601 to R897 residues) expressed in bacterial expression system assessed as residual binding level at 1 uM by Kinomescan method relative to control. The essentials: (§3)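 Active-site-directed competition binding panel of 468 kinases (KinomeScan), compound at 1 μM. The read-out is kinase remaining bound, given as a percentage of the DMSO control. […]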
Sequence of Ephrin type-A receptor 4 (Homo sapiens) (P54764 whole entry, the tested form may be a part): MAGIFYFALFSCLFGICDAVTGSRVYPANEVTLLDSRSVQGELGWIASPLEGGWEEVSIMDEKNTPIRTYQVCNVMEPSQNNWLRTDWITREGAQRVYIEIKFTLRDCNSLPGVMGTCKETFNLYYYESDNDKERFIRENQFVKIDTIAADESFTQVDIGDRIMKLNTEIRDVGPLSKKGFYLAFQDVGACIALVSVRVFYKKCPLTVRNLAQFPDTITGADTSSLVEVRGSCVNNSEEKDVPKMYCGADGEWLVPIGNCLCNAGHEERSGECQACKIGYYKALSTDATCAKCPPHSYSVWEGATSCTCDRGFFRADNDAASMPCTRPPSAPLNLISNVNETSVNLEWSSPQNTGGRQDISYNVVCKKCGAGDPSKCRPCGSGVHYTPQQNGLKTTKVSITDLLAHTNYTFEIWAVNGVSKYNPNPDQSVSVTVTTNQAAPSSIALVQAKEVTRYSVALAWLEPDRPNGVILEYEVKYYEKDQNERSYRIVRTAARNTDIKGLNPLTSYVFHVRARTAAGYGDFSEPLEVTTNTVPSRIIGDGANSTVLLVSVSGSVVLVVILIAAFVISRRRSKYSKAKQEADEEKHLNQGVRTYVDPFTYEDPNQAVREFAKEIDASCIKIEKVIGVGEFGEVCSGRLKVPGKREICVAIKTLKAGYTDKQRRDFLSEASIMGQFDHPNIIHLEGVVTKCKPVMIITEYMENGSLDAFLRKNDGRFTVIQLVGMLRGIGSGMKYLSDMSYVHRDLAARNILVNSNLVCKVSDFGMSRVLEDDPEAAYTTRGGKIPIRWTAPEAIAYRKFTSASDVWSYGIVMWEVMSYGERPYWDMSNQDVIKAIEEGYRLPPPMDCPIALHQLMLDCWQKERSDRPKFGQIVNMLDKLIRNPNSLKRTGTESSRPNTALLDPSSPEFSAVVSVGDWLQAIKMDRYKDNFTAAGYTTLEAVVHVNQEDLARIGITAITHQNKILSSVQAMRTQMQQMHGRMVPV

The target in data set [8] is Ephrin type-B receptor 2 (Homo sapiens) (UniProt P29323). Kind of data set: Binding affinity to wild-type human partial length EPHB2 (I597 to L902 residues) expressed in bacterial expression system assessed as residual binding level at 1 uM by Kinomescan method relative to control. The essentials: as §3
The target of data set [9] is Casein kinase I isoform gamma-2 (Homo sapiens) (UniProt P78368). The data set is described as follows: Binding affinity to wild-type human full length CSNK1G2 (M1 to K415 residues) expressed in bacterial expression system assessed as residual binding level at 1 uM by Kinomescan method relative to control. Summed up:
as §2

Data set [10] deals with Serine/threonine-protein kinase 32A (Homo sapiens) (UniProt Q8WU08). The data set is described as follows: Binding affinity to wild-type human full length YANK1 (M1 to L396 residues) expressed in mammalian expression system assessed as residual binding level at 1 uM by Kinomescan method relative to control.
Data set [11] addresses Serine/threonine-protein kinase RIO3 (Homo sapiens) (UniProt O14730). Kind of data set: Binding affinity to wild-type human full length RIOK3 (M1 to E519 residues) expressed in bacterial expression system assessed as residual binding level at 1 uM by Kinomescan method relative to control. The essentials:
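Active-site-directed competition binding screen across a 468-kinase panel, run with the test compound at 1 μM. The read-out is the kinase signal remaining relative to a DMSO control, reported as a percentage. […]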

Data set [12] concerns the target Serine/threonine-protein kinase D2 (Homo sapiens) (UniProt Q9BZL6). Kind of data set: Binding affinity to wild-type human partial length PRKD2 (A519 to E838 residues) expressed in bacterial expression system assessed as residual binding level at 1 uM by Kinomescan method relative to control. Summed up: as §3
Data set [13] deals with Phosphatidylinositol 3-kinase C2 domain-containing subunit gamma (Homo sapiens) (UniProt O75747). Kind of data set: Binding affinity to wild-type human partial length PIK3C2G (M1 to I1446 residues) expressed in mammalian expression system assessed as residual binding level at 1 uM by Kinomescan method relative to control.
The target of data set [14] is Mitogen-activated protein kinase kinase kinase kinase 4 (Homo sapiens) (UniProt O95819). Kind of data set: Binding affinity to wild-type human partial length MAP4K4 (M1 to R310 residues) expressed in bacterial expression system assessed as residual binding level at 1 uM by Kinomescan method relative to control.
The target of data set [15] is Serine/threonine-protein kinase PAK 1 (Homo sapiens) (UniProt Q13153). The data set is described as follows: Binding affinity to wild-type human partial length PAK1 (S149 to H545 residues) expressed in bacterial expression system assessed as residual binding level at 1 uM by Kinomescan method relative to control.
Sequence of Serine/threonine-protein kinase PAK 1 (Homo sapiens) (Q13153 whole entry, the tested form may be a part): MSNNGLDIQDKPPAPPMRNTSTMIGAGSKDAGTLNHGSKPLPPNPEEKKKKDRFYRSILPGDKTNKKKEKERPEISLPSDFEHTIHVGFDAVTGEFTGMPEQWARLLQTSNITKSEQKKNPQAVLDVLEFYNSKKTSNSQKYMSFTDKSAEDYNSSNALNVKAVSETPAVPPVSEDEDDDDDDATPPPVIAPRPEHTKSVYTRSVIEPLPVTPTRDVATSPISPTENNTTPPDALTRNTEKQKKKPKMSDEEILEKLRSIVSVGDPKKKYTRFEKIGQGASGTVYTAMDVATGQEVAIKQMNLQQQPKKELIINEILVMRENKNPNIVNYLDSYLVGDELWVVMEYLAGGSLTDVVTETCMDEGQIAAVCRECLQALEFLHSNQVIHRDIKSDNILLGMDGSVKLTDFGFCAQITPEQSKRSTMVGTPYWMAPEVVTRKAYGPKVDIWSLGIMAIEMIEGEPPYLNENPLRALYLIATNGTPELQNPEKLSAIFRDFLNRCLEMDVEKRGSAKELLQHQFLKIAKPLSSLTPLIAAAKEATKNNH
Data set [16] deals with Uncharacterized serine/threonine-protein kinase SBK3 (Homo sapiens) (UniProt P0C264). Kind of data set: Binding affinity to wild-type human partial length SgK110 (L22 to R329 residues) expressed in bacterial expression system assessed as residual binding level at 1 uM by Kinomescan method relative to control. The essentials: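 Active site-directed competition binding panel (KinomeScan, 468 kinases). Test compound at 1 μM. Read-out is kinase binding remaining versus DMSO control, expressed as percent of control. Scores above 35% are treated as weak binding.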

Data set [17] has as its target Ephrin type-B receptor 4 (Homo sapiens) (UniProt P54760). The data set is described as follows: Binding affinity to wild-type human partial length EPHB4 (H585 to G892 residues) expressed in bacterial expression system assessed as residual binding level at 1 uM by Kinomescan method relative to control.
For data set [18], the target named is cAMP-dependent protein kinase catalytic subunit beta (Homo sapiens) (UniProt P22694). Kind of data set: Binding affinity to wild-type human full length PKAC-beta (M1 to F351 residues) expressed in bacterial expression system assessed as residual binding level at 1 uM by Kinomescan method relative to control. Summed up: as §1
The target in data set [19] is Calcium/calmodulin-dependent protein kinase type 1 (Homo sapiens) (UniProt Q14012). The data set is described as follows: Binding affinity to wild-type human full length CAMK1 (M1 to L370 residues) expressed in bacterial expression system assessed as residual binding level at 1 uM by Kinomescan method relative to control. Summed up:
as §2

Data set [20] concerns eIF-2-alpha kinase GCN2 (Homo sapiens), Q9P2K8 [S808G]. Kind of data set: Binding affinity to wild-type human partial length GCN2 kinase domain 2 (R585 to T1018 residues) S808G mutant expressed in bacterial expression system assessed as residual binding level at 1 uM by Kinomescan method relative to control.
Sequence of eIF-2-alpha kinase GCN2 (Homo sapiens), Q9P2K8 [S808G] (Q9P2K8 whole entry S808G, the tested form may be a part): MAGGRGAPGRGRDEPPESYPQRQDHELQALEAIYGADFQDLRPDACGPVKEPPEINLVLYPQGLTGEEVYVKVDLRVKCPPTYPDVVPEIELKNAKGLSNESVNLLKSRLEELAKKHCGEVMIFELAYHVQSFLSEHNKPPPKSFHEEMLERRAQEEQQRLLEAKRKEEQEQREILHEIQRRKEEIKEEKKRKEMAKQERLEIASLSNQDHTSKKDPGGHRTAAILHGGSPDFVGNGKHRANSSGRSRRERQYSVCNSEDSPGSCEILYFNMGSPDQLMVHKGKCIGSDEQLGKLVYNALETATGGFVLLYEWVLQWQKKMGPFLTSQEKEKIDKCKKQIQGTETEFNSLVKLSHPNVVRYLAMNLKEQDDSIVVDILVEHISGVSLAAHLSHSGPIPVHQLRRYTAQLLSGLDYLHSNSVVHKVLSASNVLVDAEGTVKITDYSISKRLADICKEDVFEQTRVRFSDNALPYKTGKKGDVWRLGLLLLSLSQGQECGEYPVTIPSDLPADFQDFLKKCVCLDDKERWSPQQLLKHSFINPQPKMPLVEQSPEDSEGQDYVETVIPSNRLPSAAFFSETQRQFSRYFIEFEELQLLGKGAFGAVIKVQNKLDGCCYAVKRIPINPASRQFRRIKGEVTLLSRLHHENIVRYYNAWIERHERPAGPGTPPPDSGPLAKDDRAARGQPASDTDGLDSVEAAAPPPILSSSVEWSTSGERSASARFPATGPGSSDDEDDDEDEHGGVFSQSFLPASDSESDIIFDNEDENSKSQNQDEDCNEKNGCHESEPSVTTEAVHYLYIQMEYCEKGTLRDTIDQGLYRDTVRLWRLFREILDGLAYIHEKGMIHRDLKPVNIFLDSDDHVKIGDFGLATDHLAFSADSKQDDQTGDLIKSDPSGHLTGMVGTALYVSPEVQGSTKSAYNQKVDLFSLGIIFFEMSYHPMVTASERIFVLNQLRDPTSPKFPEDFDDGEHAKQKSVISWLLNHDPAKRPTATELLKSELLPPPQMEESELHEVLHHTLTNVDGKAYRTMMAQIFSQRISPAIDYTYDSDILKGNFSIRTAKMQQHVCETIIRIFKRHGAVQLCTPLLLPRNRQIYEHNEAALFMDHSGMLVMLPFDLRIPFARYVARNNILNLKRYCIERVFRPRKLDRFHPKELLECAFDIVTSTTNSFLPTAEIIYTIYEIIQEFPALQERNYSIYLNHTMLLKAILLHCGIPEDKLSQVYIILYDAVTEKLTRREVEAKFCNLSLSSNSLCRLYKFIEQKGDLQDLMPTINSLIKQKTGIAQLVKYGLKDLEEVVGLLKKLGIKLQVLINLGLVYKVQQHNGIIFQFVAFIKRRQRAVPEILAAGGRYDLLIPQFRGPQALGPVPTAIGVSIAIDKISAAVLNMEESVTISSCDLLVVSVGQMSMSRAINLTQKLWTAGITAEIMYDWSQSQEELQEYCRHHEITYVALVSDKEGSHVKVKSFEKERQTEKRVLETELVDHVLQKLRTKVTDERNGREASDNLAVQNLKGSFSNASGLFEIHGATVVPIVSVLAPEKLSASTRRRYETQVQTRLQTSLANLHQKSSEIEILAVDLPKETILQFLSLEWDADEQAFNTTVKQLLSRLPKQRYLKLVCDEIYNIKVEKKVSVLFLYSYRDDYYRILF

Sequence of Serine/threonine-protein kinase RIO3 (Homo sapiens) (O14730 whole entry, the tested form may be a part): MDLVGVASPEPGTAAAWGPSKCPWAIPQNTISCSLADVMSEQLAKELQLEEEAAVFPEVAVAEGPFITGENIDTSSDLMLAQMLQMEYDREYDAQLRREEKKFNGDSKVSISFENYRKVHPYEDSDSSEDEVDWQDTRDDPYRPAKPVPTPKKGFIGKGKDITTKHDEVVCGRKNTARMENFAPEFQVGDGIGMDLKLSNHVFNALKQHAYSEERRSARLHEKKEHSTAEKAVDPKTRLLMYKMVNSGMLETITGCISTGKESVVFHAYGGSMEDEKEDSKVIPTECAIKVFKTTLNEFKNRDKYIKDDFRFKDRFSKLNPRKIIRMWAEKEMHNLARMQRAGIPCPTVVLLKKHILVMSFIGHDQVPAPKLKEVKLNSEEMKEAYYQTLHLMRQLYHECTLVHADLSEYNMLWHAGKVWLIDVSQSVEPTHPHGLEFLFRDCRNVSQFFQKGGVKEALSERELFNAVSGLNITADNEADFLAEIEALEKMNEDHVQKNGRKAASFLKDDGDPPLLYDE
Sequence of Cyclin-dependent kinase 19 (Homo sapiens) (Q9BWU1 whole entry, the tested form may be a part): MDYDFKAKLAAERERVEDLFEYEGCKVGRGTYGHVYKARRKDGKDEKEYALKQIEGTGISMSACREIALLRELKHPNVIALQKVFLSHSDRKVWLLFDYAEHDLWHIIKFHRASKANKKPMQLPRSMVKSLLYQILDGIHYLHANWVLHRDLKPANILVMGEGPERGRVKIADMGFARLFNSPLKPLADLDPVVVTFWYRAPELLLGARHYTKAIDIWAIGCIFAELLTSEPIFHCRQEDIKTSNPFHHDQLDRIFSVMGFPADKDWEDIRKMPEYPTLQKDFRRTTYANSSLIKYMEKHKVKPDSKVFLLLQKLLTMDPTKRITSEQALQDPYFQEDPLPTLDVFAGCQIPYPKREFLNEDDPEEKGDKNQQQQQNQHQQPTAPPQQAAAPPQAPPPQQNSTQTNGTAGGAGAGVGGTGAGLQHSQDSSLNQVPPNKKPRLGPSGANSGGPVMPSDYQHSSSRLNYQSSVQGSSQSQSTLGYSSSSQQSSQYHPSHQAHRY
Sequence of Calcium/calmodulin-dependent protein kinase type 1 (Homo sapiens) (Q14012 whole entry, looked up, the tested form may be a part): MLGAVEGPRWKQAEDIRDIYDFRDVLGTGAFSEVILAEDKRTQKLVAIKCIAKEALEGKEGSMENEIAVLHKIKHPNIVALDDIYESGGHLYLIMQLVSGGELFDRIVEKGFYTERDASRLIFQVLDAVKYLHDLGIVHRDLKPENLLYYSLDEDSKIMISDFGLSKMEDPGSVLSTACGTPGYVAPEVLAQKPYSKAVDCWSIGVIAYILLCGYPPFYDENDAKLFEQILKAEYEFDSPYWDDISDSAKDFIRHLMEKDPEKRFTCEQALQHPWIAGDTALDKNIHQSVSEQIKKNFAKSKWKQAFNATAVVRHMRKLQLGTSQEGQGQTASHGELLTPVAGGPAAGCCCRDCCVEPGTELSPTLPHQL

One may read the AUC as the area under the concentration-time curve, a measure of exposure. On to `C=CC(=O)Nc1ccccc1Nc1nc(Nc2ccc(N3CCN(C)CC3)cc2)ncc1C(=O)Nc1c(C)cccc1Cl`, for which the Activity in data set [1] was 100%; in [2] it was 100%; in data set [3] it was 100%; in [4], 96%; in data set [5], 100%; in data set [7] it was 75%. The Activity turned out to be 59% in data set [8]; 100% in data set [9]; 100% in data set [10]; 92% in [11]; 99% in [12]; 100% in data set [13]. Also, the Activity in data set [14] came out at 100%; in data set [15], 100%; in data set [16], 60%; in [17], 100%; in data set [18], 100%; in data set [19], 100%. For the same molecule, the Activity in [20] is 87%. For the same molecule, the AUC in [6] was 212 ng·h/mL.
